ChEMBL document CHEMBL1135785, “N-[(2-Sulfo)-9-fluorenylmethoxycarbonyl](3)-gentamicin C(1) is a long-acting prodrug derivative” (J Med Chem, 2002)

Columns and labels:
[1] = Half life after i.v. administration to rat; type: ADME, organism-based; details: in vivo, iv
How it was run: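 Rats (n = 4 per group) received 1 μmol/rat intravenously in 0.2 mL PBS, pH 7.4. Tail blood was sampled at several time points. Immunoreactive gentamicin was measured by fluorescence polarization immunoassay, with each point the mean of four rats. Circulating half-life was taken from the decline phase.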

Albumin [2] = biological target: T1, Albumin (Homo sapiens, UniProt P02768); experiment: The compound was evaluated for pharmacokinetic parameters Serum albumin associating affinity
[3] = The compound was evaluated for pharmacokinetic parameters HSA associating affinity; type: ADME; details: human
How it was run: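 Human serum albumin (11.4 μM) in 0.05 M HEPES, pH 6.7, preincubated 10 min with or without rising conjugate concentrations. p-Nitrophenyl acetate (PNPA) then added to 1 mM final. Absorbance read at 410 nm 60 min later. IC50 calculated for inhibition of HSA-evoked PNPA hydrolysis, then converted to Kd estimates. FMS-L-serine served as internal standard.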

[4] = Half life for hydrolysis of the compound; type: ADME
How it was run: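 Conjugate was incubated in 0.1 M NaHCO3, pH 8.5, at 37 °C. Aliquots were withdrawn over time and assayed with TNBS for the appearance of free amino groups to give the FMS hydrolysis half-life.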

Albumin [5] = biological target: T1, Albumin; experiment: The compound was evaluated for albumin associating affinity along with 3.0 M of FMS
How it was run: (§1)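 Albumin affinity was inferred from the PNPA esterase assay. HSA (11.4 μM, 0.05 M HEPES, pH 6.7) was preincubated 10 min with graded conjugate concentrations, then given 1 mM PNPA (final). A410 was read at 60 min. The resulting IC50 values were converted to Kd estimates.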

Albumin [6] = biological target: T1, Albumin; experiment: The compound was evaluated for albumin associating affinity 0.7 M of FMS; how it was run: as §1
Albumin [7] = biological target: T1, Albumin; experiment: The compound was evaluated for albumin associating affinity along with 1.3 M of FMS; how it was run: as §1
Albumin [8] = biological target: T1, Albumin; experiment: The compound was evaluated for albumin associating affinity along with 2.1 M of FMS; how it was run: as §1
Escherichia coli [9] = experiment: Potency for its ability to inhibit replication of Escherichia coli; type: functional
How it was run: (§2)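 Antibacterial potency was measured as inhibition of Escherichia coli replication, expressed as half-maximal inhibitory concentration and as percent of native gentamicin activity.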

Escherichia coli [10] = experiment: The compound was evaluated for its ability to inhibit replication of Escherichia coli; type: functional, organism-based; how it was run: as §2
Albumin [11] = biological target: T1, Albumin; experiment: Evaluated for inhibition of Serum albumin evoked PNPA hydrolysis in presence of 2.1 M of FMS; type: functional
How it was run: (§3)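 Human serum albumin (11.4 μM) in 0.05 M HEPES, pH 6.7, was preincubated for 10 min with or without increasing concentrations of each FMS-gentamicin conjugate. PNPA was then added to a final 1 mM. Absorbance at 410 nm was read 60 min later, and IC50 was calculated for inhibition of HSA-evoked PNPA hydrolysis.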

Albumin [12] = biological target: T1, Albumin; experiment: Evaluated for inhibition of Serum albumin evoked PNPA hydrolysis in presence of 3.0 M of FMS; type: functional; how it was run: as §3
Albumin [13] = biological target: T1, Albumin; experiment: Evaluated for inhibition of Serum albumin evoked PNPA hydrolysis in presence of 0.7 M of FMS; type: functional; how it was run: as §3
Albumin [14] = biological target: T1, Albumin; experiment: Evaluated for inhibition of Serum albumin evoked PNPA hydrolysis in presence of 1.3 M of FMS; type: functional; how it was run: as §3

T1 sequence (P02768 whole entry): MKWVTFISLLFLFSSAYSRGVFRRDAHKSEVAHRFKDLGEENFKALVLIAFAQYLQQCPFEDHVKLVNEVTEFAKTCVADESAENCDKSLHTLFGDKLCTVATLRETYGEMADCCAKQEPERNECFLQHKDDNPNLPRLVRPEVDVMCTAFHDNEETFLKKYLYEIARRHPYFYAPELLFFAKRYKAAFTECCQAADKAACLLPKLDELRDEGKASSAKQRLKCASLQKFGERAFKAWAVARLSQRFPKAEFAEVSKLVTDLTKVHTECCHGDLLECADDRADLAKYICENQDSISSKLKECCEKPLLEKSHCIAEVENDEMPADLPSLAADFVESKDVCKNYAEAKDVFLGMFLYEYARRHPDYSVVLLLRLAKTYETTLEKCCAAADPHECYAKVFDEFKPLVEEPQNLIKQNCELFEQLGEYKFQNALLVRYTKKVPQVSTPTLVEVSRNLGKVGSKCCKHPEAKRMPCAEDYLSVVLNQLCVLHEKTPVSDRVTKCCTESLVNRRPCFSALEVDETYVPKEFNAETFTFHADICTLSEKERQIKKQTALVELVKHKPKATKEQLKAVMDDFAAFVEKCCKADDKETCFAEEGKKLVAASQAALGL

half-life [1] | Kd (Albumin [2]) | Ka [3] | half-life [4] | Kd (Albumin [5]) | Kd (Albumin [6]) | Kd (Albumin [7]) | Kd (Albumin [8]) | IC50 (Escherichia coli [10]) | IC50 (Albumin [11]) | IC50 (Albumin [12]) | IC50 (Albumin [13]) | IC50 (Albumin [14]) | SMILES | Potency (Escherichia coli [9])
1.3 h | 20 µM |  |  |  |  |  |  |  |  |  |  |  | CNC(C)[C@H]1CCC(N)[C@@H](O[C@@H]2C(N)C[C@@H](NC(=O)OCC3c4ccccc4-c4ccc(S(=O)(=O)O)cc43)C(O[C@H]3OC[C@](C)(O)C(NC)[C@@H]3O)[C@@H]2O)O1 (stereo partly specified) | 
3.8 h |  | 131000 M⁻¹ | 8 h | 7.6 µM | 32 µM | 17.2 µM | 9.2 µM | 24 µM | 23 µM | 19 µM | 80 µM | 43 µM | CNC(C)[C@H]1CCC(NC(=O)OCC2c3ccccc3-c3ccc(S(=O)(=O)O)cc32)[C@@H](O[C@@H]2C(NC(=O)OCC3c4ccccc4-c4ccc(S(=O)(=O)O)cc43)C[C@@H](NC(=O)OCC3c4ccccc4-c4ccc(S(=O)(=O)O)cc43)C(O[C@H]3OC[C@](C)(O)C(NC)[C@@H]3O)[C@@H]2O)O1 (stereo partly specified) | <1%
 | 9.2 µM |  |  |  |  |  |  |  |  |  |  |  | CNC(C)[C@H]1CCC(N)[C@@H](O[C@@H]2C(NC(=O)OCC3c4ccccc4-c4ccc(S(=O)(=O)O)cc43)C[C@@H](NC(=O)OCC3c4ccccc4-c4ccc(S(=O)(=O)O)cc43)C(O[C@H]3OC[C@](C)(O)C(NC)[C@@H]3O)[C@@H]2O)O1 (stereo partly specified) | 
